Variants at the floor of the assay were thinned out.
B1: tRNA (parent)
chain: GUUCCGUUGGCGUAAUGGUAACGCGUCUCCCUCCUAAGGAGAAGACUGCGGGUUCGAGUCCCGUACGGAACG

Variants of: B1
Test: yeast fitness relative to wild type (ratio to wild type); higher = fitter; tRNA-Arg(CCU), competitive growth, 37 C, YPD
In short: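 Changes in genotype frequencies gave Darwinian fitness relative to wild type. Frequencies were read by 100-nucleotide paired-end sequencing of gene amplicons before and after pooled Saccharomyces cerevisiae strains, carrying tRNA-Arg(CCU) gene variants at the native locus, were competed in YPD at 37°C for 24 hours in six replicates. A genotype was kept only with ≥ 100 starting reads, and estimates < 0.5 were set to 0.5.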

First: GUUCCGUUGGCGUAAUGGUAACGCGUGUCCCUCCUACGGGGAAGAUUGCGGGUUCGAGUCCCGUACGGAACG
Second: GUUCCGUUGGCGUAAUGGUAACGCGUCUCCAUGCUAAGGAGCAGACUACGGGUACGAGUCCCGUAAGGAACG
The yeast fitness of the first is higher: 0.578 for the first, at most 0.5 for the second.

GUUCCCUUGGCGGAAUGAUAACGCGUCUCCCUCCUAAGGAGAAGACUCCGGGUUCGAGUCCCGUACGUAACG and GUUCCGUUGGCGUACUGGUAACGCGUCUCCCUCCAGAGGAAAAGACAGCGGGUUCGAGUCCCGUACGGAACG cannot be ordered by yeast fitness: at most 0.5 for the first, at most 0.5 for the second.

First: GUUCCGUUGGCGUAAUGGUAACGCGUCUCCCACCUAAGGAGAAGUCUGCGGGUGCGAGUCCCGUACGGAACG
Second: GUUCCGUUGGCGUUAUGGUAACGCGUCUCCCUCCUAAGGAGAAGACUGCGGGUUCGAGUCCCGUAUGGAACG
The yeast fitness of the first is lower: at most 0.5 for the first, 0.756 for the second.

Compared with GUUCCGUUAGCCUCAUGGUAACACGUCUCCCUCCUAAGGAGAAGACUGCCGGUUCGAGUCCCGUACGGAACG, GUUCCGUCGGCGUAAUGGUAACGCCUCUCCCUACUAAGGAGAAGACUGCGGGUUCGAGUCUCGUACGGAACG is lower in yeast fitness: 0.56 for the first, at most 0.5 for the second.

First: GUUCCGUUGGCGUAAUGGUAACGGGUCUCCCCCCUAAGGAGAAGACUGCGGGUUCGAGUCCCGUACGGAACG
Second: GUGCCGUUGGCGUAAUGGUAACGCGUAUCCCUCCUAAGGAGAAGACUGCGGGUUCGAGUCAUGUACGGAACG
The yeast fitness of the first is higher: 0.599 for the first, at most 0.5 for the second.

First: GUUCCGUUGGCCUAAUGGUAACGCGUCUCCCUCCUAAGGAGAAGACUGCGGGCUCGAGUGCCUUACGGAACG
Second: GUUCCGUUGGCGUAUUGGUAAAAAGUCUCCCUCCUAAGGAGAAGAAUGCGGGUUCGAGUCCCGUACGGAGCG
The yeast fitness of the first is higher: 0.691 for the first, at most 0.5 for the second.

Going from GUUCCGUUGGCGUAAUGGCCACGCGUCUCCAUCCUAAGGAGAAGACUGCGGGUUCGAGUCCCGUACGGAACG to GUUCCGUUGGCGUAAUGGUAACGCGUCUCCCUCCUAAGGAGAAGAAUGCGGGUUCCAGUCCCGUACGGAACG, the yeast fitness rises from at most 0.5 to 0.642.

Going from GCUCCGUUGGCGUAAUGGUAAGGCGUCUCCCUCCUACGGAGAAGUCUGCGGGUUCGAGUCCCGUACAGAACG to GUUCCGUUGGCGUAAUGGUAACGCGUCUCCCUGCUAACGAGAAGACUGCGGGUUAGAGUCCCGUUCGGAACG, the yeast fitness rises from at most 0.5 to 0.665.

Going from GUUCUGUUGGCGUCAUGGUAACGCGUCUCCCUCCUAAGGAGAAGAGUGCGGGUUCGAGUCCCGUACGGAACG to GGUCCGUUGGCGUAAUGGUAACGCGUCUUCCUCCUAAGGAGAAGACUGCGGGUUUGAGUCCCGUACGGAACG, the yeast fitness falls from 0.561 to 0.527.

Going from GUUCCCUUGGCGUAAUGGUAACGCGUCUCCCUCCUAAGGAGAAGACUGCGGGUUCGAGUCCCGUGCGGAACG to GUUCCGAUGACGUAAUGGUAACGCGUCUCCCUACUCAGGAGAAGACUGCGGGUUCGAGUCUCGUAUGGAACG, the yeast fitness falls from 0.94 to at most 0.5.

Going from GUUCCGUUGGCGUAAUGGUAACGUGUCUCCCUCCUAAGGAGCAGAAUGCGGGUACGAGUCCCGUACGGAACG to GUUCCGCUGGCGUAAUGGUAACGCGUCUCCCUCCUAAGGAGAAAACUGCGGGUUCGAGUCCCGUACGGAACG, the yeast fitness rises from at most 0.5 to 0.807.

GUUCCGUUGGCGUAAUGGUAACGCGUCUCUCACCUUUGGAGAAGACUGCGGGUUCGAGUCCUAUACGGAACG and GUACCGUUGGCGUAAUGGUACCGGGUCUCCCUCCUAAGGAGAAGACUGUGGGUUCGAGUCCCGUCCGGAACG cannot be ordered by yeast fitness: at most 0.5 for the first, at most 0.5 for the second.

First: GUUCCGUUGGCGUUAUGGUAACGCGUGUCCCUCCUAAGGAGAAGACUGCGGGUUCGAGUCCCGUAUGGAACG
Second: GUUCCGUUGGCGUAAUGGUAACGCGCCUCCAUCCUAACGAGAAGACUGCGGGUUCGAGUCCCGUACGGAACG
The yeast fitness of the first is lower: at most 0.5 for the first, 0.529 for the second.

First: GUUCCGUUGGCGUAAUGGUAACGCGUCUCCCUCCUAAGGAGAAGACUGCGGGUUCGAGUCCGGUACGGCACG
Second: GUUCCGUUGGUGUAAUGGUAACGCCUCUCCCUCCUAAGGAGAAGACUGCGGGUUUGAGUCCCGUACGGAACG
The yeast fitness of the first is higher: 0.617 for the first, at most 0.5 for the second.

First: GUUCCGUUGGCGUAAUGGUAGCGCGUCUCCCUCCUAAGGCGUAGAUUGUGAGUUCGAGUCCCGUCCGGAACG
Second: GUUCAGUUGGCGUAAUGGUAACGCGUCUCCCUCCUAAGGGGAAGACUGCGGGUUCGAGUCCCGUGCGGAACG
The yeast fitness of the first is higher: 0.732 for the first, 0.605 for the second.

GUUAGGUUGGCGUAAUGGUAACGCGUCUCCCUCCUAGGGAGAAGAGUGCGGGUUCGAGUCCCGUACGGAACG and GUUCCGAUCGCGUAAUCGUAACGCGUCUCCCUCCUAAGGAGAUGACUACGGGUUCGAGUCCCGUACGGAACG cannot be ordered by yeast fitness: at most 0.5 for the first, at most 0.5 for the second.

Compared with GUUCCGUUGGUGUCGUGGUAACGCGACUCCCUCAUAAGGAGAAGAGUGCGGGUUCGAGUCCCGUACGGAACG, GUUCCGUUGGCGUAAUGGUAACGAGGCUCCCUCCUAAGGAGAAGACUGCGGGUUCGAGUCCCGUACGGAACG is higher in yeast fitness: 0.637 for the first, 0.655 for the second.

Going from GUUCCGUUGGCGUAAGGGUAACGUGUCUGCCUCCCAAGGAGAAGACUGCAGGUUCGAGUCCCGUAUGGAACG to GUUCCGUUGGCGUAAUGGUAACGUGUCUCCCUCCUAAGGAGAAGACUGCGGGUUCGAGCCCCGUACGGAACG, the yeast fitness rises from at most 0.5 to 0.879.

With GUUCCGUUGGCGUAAUGGUAACGUGGCUCCCUCCUAAGGAGAGGACUGCGGGUUCGAGUCCCGUACGGAACG the yeast fitness was 0.727.
